These results are taken from the EternaBench riboswitch data.

The subject of the data set is MS2 coat protein. The experiment in a line: apparent Kd, MS2 coat protein; higher = weaker binding; RNA-MaP array; FMN 200 µM where present. The procedure, abridged:
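Stalled E. coli RNA polymerase produced the designs on Illumina sequencing-chip clusters. SNAP-549-labelled MS2 coat protein was added from 0.7 or 1.5 nM, doubling to 3 µM, without and then with constant ligand, in 100 mM Tris-HCl pH 7.5, 80 mM KCl, 4 mM MgCl2, BSA, DTT, yeast tRNA and Tween-20. The apparent Kd is the median of filtered per-cluster fits of green signal normalised to red-channel RNA signal and control-cluster median Fmax.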

Setting [1] is: designed as: ON switch for flavin mononucleotide, no ligand.
Setting [2] is: ligand present: flavin mononucleotide, designed as: ON switch for flavin mononucleotide.
The mark [3] stands for this setting: designed as: OFF switch for flavin mononucleotide, no ligand.
[4] abbreviates: ligand present: flavin mononucleotide, designed as: OFF switch for flavin mononucleotide.

Take “GGAGCUCCUGACAUGAGGAUCACCCAUGUUCACUUAUUAAAUCAGGAUAUCCUCUCGAAACGAGAGGAGAAGGGAUAUGCUCCU”: the “apparent Kd” value came out at 7.58 nM under setting [1] and 7.04 nM under setting [2].

“CGACGAGUGGAGAAGGACUUUGACUAGUACAGGGUAGGAUAUCCACAUGAGGAUCACCCAUGUAGGAUACUUAUUGGGCCGCCU”: the “apparent Kd” value by setting is: under setting [3], 10.3 nM; under setting [4], 49 nM.

With “AGUCAUACAGGAUAUACAUGAGGAUCACCCAUGUAUAUCCAAAAAAAAUGAUCCUCAUGUAGAAGGGUAUGACA”, the “apparent Kd” value runs as follows: under setting [3], 15.9 nM; under setting [4], 10.5 nM.

For the sequence “AGUAGAUCAGGAUAUACAUAAAUGAUAAUUAUGUACUUUUUACAUGAGGAUCACCCAUGUAGAAGGGAUCUACA”, the “apparent Kd” value reads like this: under setting [3], 14.8 nM; under setting [4], 22 nM.

For “AAUUGAAACGUAGGAUAUCGCUAUAAAUUAACACGAGAAGGACGUACAUGAGGAUCACCCAUGUUAAAUGGUGUAGUUUAGUUG”, the “apparent Kd” value under setting [3] came to 32.8 nM and the “apparent Kd” value under setting [4] is 95.5 nM.

As for “AAGAAACACGUGGAGUUAUUCGGGUAGGAUAUCUACGACCUGAUCGACAUGAGGAUCACCCAUGUAGAGAAGGGCCCAUCUCCU”, the “apparent Kd” value was determined as 6.65 nM under setting [3] and 8.87 nM under setting [4].

Consider “GGUAGAGACGUUAACAUGAGGAUCACCCAUGUCGAAGGAGAUGAGGAUAUCGUAUACGAUGUAUAUGAGAAGGCAUGGUCUGCC”, for which the “apparent Kd” value runs as follows: under setting [1], 24.4 nM; under setting [2], 11.7 nM.

In the case of “GUAGCUAUCGGAGGAUAUUCAUAUCGGAAACGGACAUGAGGAUCACCCAUGUGGCUAAAGCCUUGGGAGAAGGCCGAUAGCUAC”, the “apparent Kd” value under setting [1] came out at 120 nM and the “apparent Kd” value under setting [2] was 7.75 nM.

As for “UCGCUGCGAGGAUAUACAUGAGGAUCACCCAUGUACGGGUCCGGGUCUUCGUCCAUUAGUAGAAGGCGCAGUGA”, the “apparent Kd” value under setting [3] turned out to be 52.8 nM and the “apparent Kd” value under setting [4] was found to be 325 nM.

Take “AGGCGGGCAGGAUAUGCGUACUGACGGGAAAACUGAAUGGUACAUGAGGAUCACCCAUGUAGAAGGGCUUUGAA”: the “apparent Kd” value stood at 50.1 nM under setting [3] and 38.3 nM under setting [4].

For the sequence “UCAUUGUAAGGAUAUAAAAGCUCGCGGAAUUGCACGGGUUGUUAGAAGGUACAUGAGGAUCACCCAUGUUCCUA”, the “apparent Kd” value reads like this: under setting [3], 17.1 nM; under setting [4], 22.1 nM.

On to “UCCUCACAUGAGGAUCACCCAUGUCAGGAUAUACCCAAAGCUGCGAAAAUAUCCAGCUGUAGAAGGGACAGGCU”, for which the “apparent Kd” value runs as follows: under setting [3], 18.3 nM; under setting [4], 20.1 nM.

Regarding “GGGUGGCGUAGAGGAUAUGUGGUACAUGAGGAUCACCCAUGUGCAUAUGAUGUUCGUGUUUAUGUAUAGAAGGCUACGUCGCUA”, the “apparent Kd” value is, setting by setting: under setting [1], 12.5 nM; under setting [2], 12.3 nM.

In the case of “GGUUAUUGCAAGGAUAUGCUUUUUUUUUAUUUUGCAGAAGGUGCAACAUGAGGAUCACCCAUGUUGGAGGGUUU”, the “apparent Kd” value under setting [3] was found to be 21.7 nM and the “apparent Kd” value under setting [4] was found to be 31.9 nM.

“AGUUUUGUACAUGAGGAUCACCCAUGUUAAUAUGUGGUAGUCAGAAGGCAUUGUUAGUGUUUAUAUGAGGAUAUGAUUAGUCAG”: the “apparent Kd” value was 50.3 nM under setting [1] and 26.4 nM under setting [2].

Regarding “UUACAGCACGGGUAGGAUAUGUAGGGUGGUACAUGAGGAUCACCCAUGUAUCCACCCUUCGAACGGCAGAAGGGCCUGUCACUGC”, the “apparent Kd” value is, setting by setting: under setting [1], 16.7 nM; under setting [2], 17 nM.

As for “AAGAAGUGAGGAUAUGCUGCUCGUCACUUGCGUGAUGAGUAGCAGAAGGCACAUGAGGAUCACCCAUGUGAAAA”, the “apparent Kd” value by setting is: under setting [3], 26 nM; under setting [4], 43.3 nM.

Take “GCUGGUCGAGGAUAUGCAAUCGUGCUUCGGCACGUAAGGUCACAUGAGGAUCACCCAUGUAGAAGGUGACCAGC”: the “apparent Kd” value reads like this: under setting [3], 17.1 nM; under setting [4], 23.3 nM.

Regarding “AAAUGGGCGUAGGAUAUGAGAUGGUCUAGCAGCUCAGAAGGACGCACAUGAGGAUCACCCAUGUGAUCGGACUA”, the “apparent Kd” value under setting [4] came out at 224 nM.

For the sequence “AGAUCCUGAGUCAGGAUAUAGAGGCGGUAGCCUGGCUAGAAGGGACAUGAGGAUCACCCAUGUGGGUUCGAGCC”, the “apparent Kd” value reads like this: under setting [3], 17.7 nM; under setting [4], 31.3 nM.

Take “GUUAUUUAUGUAGGAUAUGCGAGGCGAGCCUAAGCAGAAGGACAUGAGGAUCACCCAUGUAUUGCGGUUUGUGUUCAGAUCGCU”: the “apparent Kd” value is, setting by setting: under setting [3], 27.3 nM; under setting [4], 84.9 nM.

Regarding “AAACAUGUCCGAGGAUAUCUGAGAUCAUUUUCAAGAGAAGGCGGACAUGAGGAUCACCCAUGUCUCUCCUCAUCAACUCUAAAU”, the “apparent Kd” value runs as follows: under setting [3], 5.99 nM; under setting [4], 36.9 nM.

Regarding “AGAAAUCAUGUAGGAUAUGCAUGGCGAAGCUACGCAGAAGGACAUGAGGAUCACCCAUGUUAUAGCGUCCGAGAAAGGAUGCAA”, the “apparent Kd” value runs as follows: under setting [3], 27.9 nM; under setting [4], 187 nM.

Regarding “UAAAUGUGAGGAUAUUCGAUGAACUCGGAGACGAGUUUAUCGGAGAAGGCACAUGAGGAUCACCCAUGUUCCUU”, the “apparent Kd” value came out at 22.3 nM under setting [3] and 225 nM under setting [4].

Consider “UAUUAGCUAGGAUAUACAUGAGGAUCACCCAUGUCACGGGUCCACUCAUCCUAUGCGUGUAGAAGGAGCGACCC”, for which the “apparent Kd” value runs as follows: under setting [3], 22.9 nM; under setting [4], 26.6 nM.

On to “ACAUAGUGAGGAUAUGCUGCUCGUCACUUGCGUGAUGAGUAGCAGAAGGCACAUGAGGAUCACCCAUGUAAAGA”, for which the “apparent Kd” value reads like this: under setting [3], 42.3 nM; under setting [4], 63.7 nM.

For the sequence “CUUUCGUGAGGAUAUGAAAAUUCGAUCGUGAGAUCGAGGCUACAGAAGGCACAUGAGGAUCACCCAUGUUCCUC”, the “apparent Kd” value under setting [3] turned out to be 31.5 nM and the “apparent Kd” value under setting [4] stood at 320 nM.

As for “GGGUACAUCGGAGGAUAUCAUGUAAAUACAUGAGGAUCACCCAUGUCGAUGGAGACAUCGCAGAUUGAGAAGGCCGAUGUACCG”, the “apparent Kd” value came out at 28 nM under setting [1] and 5.26 nM under setting [2].

Consider “UGGUCGGAGACAGGAUAUGUGACUGCAUAGUGCACAGAAGGGUCUACAUGAGGAUCACCCAUGUCACCGACCACCAAACAACAA”, for which the “apparent Kd” value runs as follows: under setting [1], 626 nM; under setting [2], 55.2 nM.

Take “GGGAUGUGAGGAUAUACAUGAACUAUCCACUGUGCUGGGCCACAUGAGGAUCACCCAUGUAGAAGGUACGCCCA”: the “apparent Kd” value runs as follows: under setting [3], 66.2 nM; under setting [4], 168 nM.

Regarding “CAUUCAUGUCUAGGAUAUGAGUGACAAGCGCGAAGUUUUUUCGCCGCUAGCUCAGAAGGAGACAUGAGGAUCACCCAUGUAAGG”, the “apparent Kd” value is 24.1 nM under setting [3] and 9.96 nM under setting [4].

For the sequence “AAUGUGUCAGGAUAUUGUUAGUUUAGUUGUUUGUAUUAGUUCGAGAAGGGACAUGAGGAUCACCCAUGUUGUUA”, the “apparent Kd” value worked out at 36.4 nM under setting [3] and 29.1 nM under setting [4].

For “ACAUGUUUUGUAGGAUAUCACUUGUUAUGUUAUAUAUUUGUUAUAAUCUAUUGAGAAGGACAUUUACAUGAGGAUCACCCAUGU”, the “apparent Kd” value came to 8.83 nM under setting [3] and 7.08 nM under setting [4].

“CUAUAUAAUACCUCAUGUACAUGAGGAUCACCCAUGUUAACUUAGGAUAUAUUUAUAUUGAUAGAGUAGAAGGAAGUACUAUUU”: the “apparent Kd” value under setting [3] amounted to 15.8 nM and the “apparent Kd” value under setting [4] was 13.8 nM.

For the sequence “GUAGCAUACCGAGGAUAUUCAUACAAUAAAUAAACAUGAGGAUCACCCAUGUGGCGAAAGCCUAGGGAGAAGGCGGAAUGCUAC”, the “apparent Kd” value under setting [1] was 154 nM and the “apparent Kd” value under setting [2] is 21.8 nM.

On to “AAUCCACAUGAGGAUCACCCAUGUGAGGAUAUGAUACUAUGUACUUCGGUACAUAGUAUCAGAAGGCACAGGUC”, for which the “apparent Kd” value is, setting by setting: under setting [3], 23.6 nM; under setting [4], 51.6 nM.

For “CGUUAAUAUCGAGGAUAUGUCUAGACACAUGAGGAUCACCCAUGUAUGUGUAUAGAAGGCGAUAUUAACAGCAUGUUACAUGCG”, the “apparent Kd” value under setting [1] came to 38.3 nM and the “apparent Kd” value under setting [2] was determined as 16.7 nM.

Turning to “UGUUAUUUGACAGGAUAUUGAUUGUUAAGUUUUUACAUGAGGAUCACCCAUGUUGUUCAUUCGUACAAGAAGGGUCAAGUUUUU”, the “apparent Kd” value runs as follows: under setting [1], 72.8 nM; under setting [2], 27.2 nM.

Turning to “CGUUAAUAUCGAGGAUAUGUCUAGACACAUGAGGAUCACCCAUGUAUGUGUAUAGAAGGCGAUAUUAACAGCAUGUUACAUGCC”, the “apparent Kd” value is, setting by setting: under setting [1], 45.5 nM; under setting [2], 16.3 nM.

Consider “ACACAGCGAGGAUAUACAUGAGGAUCACCCAUGUGGUGGCGGUUACGGUAGGACUAGUGUAGAAGGUGCCGUGG”, for which the “apparent Kd” value came to 480 nM under setting [3] and 414 nM under setting [4].

“CAAAACAUCUCCGUGUUUGUCGAACAUGAGGAUCACCCAUGUAGAAGGCGCUUCGCGUCGCGGAGCGAGGAUAUACGCUGGAUG”: the “apparent Kd” value runs as follows: under setting [3], 11.4 nM; under setting [4], 86.3 nM.

With “AGCUGACGAGGAUAUACAUGAGGAUCACCCAUGUUGGUCAAGCGACGAUAGUCGCAAUGUAGAAGGUGUCAGCU”, the “apparent Kd” value reads like this: under setting [3], 138 nM; under setting [4], 565 nM.

Take “GAUUUAGAGCAGGAUAUCAUAGAAAUGUAUGAAUGAGAAGGGCUCACAUGAGGAUCACCCAUGUGGUCCUAGAU”: the “apparent Kd” value reads like this: under setting [3], 25.4 nM; under setting [4], 240 nM.

“CCCGCCCGUCGAGGAUAUAUUAUAUGACAACAAACACAUACAUGAGGAUCACCCAUGUCCCAUGUAUAGAAGGCGACCUGCGUC”: the “apparent Kd” value came out at 74.8 nM under setting [1] and 98.2 nM under setting [2].

As to “UUUUAACAUGAGGAUCACCCAUGUGAGGAUAUCGAAAUUUAUAUUAAUAUUUAUAUUACGAGAAGGCACAUUUU”, the “apparent Kd” value reads like this: under setting [3], 81.6 nM; under setting [4], 82.4 nM.

As to “GAUGCACAUGAGAAGGCGAUCAUGAAACAUGAUCGAGGAUAUCAUGUAAACAUGAGGAUCACCCAUGUAUGGGAAAAGUGCAUC”, the “apparent Kd” value under setting [1] was determined as 119 nM and the “apparent Kd” value under setting [2] turned out to be 12.1 nM.

Regarding “UGUCCAUAGCAGAAGGCUAGAAAACAUGAGGAUCACCCAUGUCAAAAGACUAGAGGAUAUGCUAUGGACUAAGAGCGAAAGCUC”, the “apparent Kd” value runs as follows: under setting [3], 3.97 nM; under setting [4], 3.81 nM.

Turning to “AAAAAACAUGAGGAUCACCCAUGUCAGGAUAUCGUUGAAAAAAAAAAAAAAAAAAAAGCGAGAAGGGACACGAA”, the “apparent Kd” value is, setting by setting: under setting [3], 72.6 nM; under setting [4], 68.2 nM.

With “CAUUUGUGAGGAUAUCAGGUGUGCUAGCGUACUGGUACAUCUGAGAAGGCACAUGAGGAUCACCCAUGUUCCUU”, the “apparent Kd” value reads like this: under setting [3], 12.8 nM; under setting [4], 30 nM.

In general, apparent Kd refers to the concentration giving half-maximal binding under the conditions of the assay.
